esBAF inh: inhibitors of esBAF chromatin remodeling in mouse ES cells | Bmi1-luciferase knock-in reporter, 24 h; 100% = twice the neutral-well signal | reporter increase, % at 12.5 µM | 350,000 compounds, 2% hits | AID 602393; in the data active = activation above about 40%; inconclusive = no clear call, values can overlap the other calls;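 note: 0% = median of the plate's neutral control wells and 100% = double that signal; a rise in the Bmi1 reporter signal indicates esBAF inhibition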
Xi reactivation: reactivates the inactive X chromosome in mouse fibroblasts. activation, % at 7.58 µM. AID 743238. XiGFP mouse fibroblasts, % GFP-positive cells imaging, 3 d; cells co-treated with 5-aza-dC sensitizer; scaled so ellipticine positive control = 100%. 360,000 compounds, 0.055% hits;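 active = mean normalized replicate activation at least 10% and every replicate at or above 10%; inconclusive = only one of the two criteria met; inactive = mean below 10% and not all replicates reach 10%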;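 note: 0% = median of on-plate neutral control wells and 100% = ellipticine 6 µM median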
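Material: XiGFP fibroblasts, SV40-immortalized. Buffer or medium: DMEM plus 5-aza-dC sensitizer. Compound: single concentration per compound, delivered by pin transfer. Times: 3 days compound exposure. Controls: ellipticine 6 µM.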
Vif inh: blocks HIV Vif function | HEK293T cells, Vif self-association by quenched fluorescence, imaging, 24 h | inhibition, % at 7.49 µM | 340,000 compounds, 0.35% hits; in the data active = inhibition above about 50%, passing the limit was not always enough; inconclusive = no clear call, values can overlap the other calls; inactive = below about 31%
MITF TRPM1 HTS: activators of MITF-driven TRPM1 promoter activity in SK-MEL-5 cells. SK-MEL-5 TRPM1-promoter luciferase, 24 h; % of positive control, neutral wells = 0. activation, % at 12.5 µM. 300,000 compounds, 0.75% hits. AID 588334;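 active = mean activation of at least 80% with every replicate also reaching 80%; inconclusive = mean reaches 80% but some replicate falls short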;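 note: 0% = neutral control wells and 100% = parthenolide positive control wells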
Wnt act: activates Wnt/beta-catenin signaling in a reporter cell assay. activator, plate reader. activation, % at 9.35 µM. 300,000 compounds, 1.2% hits; in the data active = activation above about 30%, passing the limit was not always enough; inconclusive = no clear call, values can overlap the other calls;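 note: 0% = neutral control wells and 100% = positive control wells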
* hit, by the source's call; ? = inconclusive; . = not tested or not shown. Sampled rows, rich in hits. Any-hit rate of the full collection: about 2.6%.

SMILES | esBAF inh | Xi reactivation | Vif inh | MITF TRPM1 HTS | Wnt act
C[C@H]1CN([C@@H](C)CO)C(=O)Cc2cc(NC(=O)Nc3cccc4ccccc34)ccc2O[C@H]1CN(C)S(=O)(=O)c1ccccc1 | -9 | 0 | . | . | .
c1ccc(-n2ncc3c(N4CCC5(CC4)OCCO5)ncnc32)cc1 | 55* | . | . | 93* | .
Cc1ccc2nc(SCC(=O)c3ccccc3)nc(=O)n2c1 | 68* | 0 | 8 | 71 | 12
COc1cc(C)ccc1OCc1cc(C(=O)N(Cc2c(C)nn(C)c2C)C2CC2)no1 | 61* | 0 | 2 | 46 | 26
CN1CCC[C@H]1CCNc1ccc2c(=O)c3ccccc3n(C)c2c1 | 64* | 0 | . | 57 | 17
C[C@@H]1CN([C@@H](C)CO)C(=O)Cc2cc(NS(=O)(=O)c3ccccc3)ccc2O[C@H]1CN(C)CC1CC1 | 0 | 0 | . | . | .
CCOc1ccc(NC(=O)CN(c2ccc(OC)cc2)S(C)(=O)=O)cc1 | 67* | . | -1 | 57 | .
COc1ccc2c3c(n(C)c2c1)[C@H](CO)N(CC1CC1)CC31CCN(C(=O)c2cccnc2)CC1 | . | 0 | . | . | .
COc1ccc(-c2nc(CS(=O)CC(=O)NC3CCC(C)CC3)c(C)o2)cc1OC (centres undefined) | 77* | 0 | -1 | 45 | 12
COc1ccc2oc(=O)c(-c3nc4ccccc4o3)cc2c1 | . | . | 2 | 43 | 103*
CCOC(=O)c1sc(-c2ccccc2)cc1N | 67* | . | 18 | . | 54*
Cc1ccc(C(=O)COC(=O)c2cccs2)cc1 | . | . | . | 57 | 52*
O=C1CCn2nc(-c3ccc(Cl)cc3)cc2N1 | 48* | 0 | -6 | 28 | -4
COc1ccc(Cc2nc3ccc(C(=O)N4CCCC4)cc3o2)cc1 | 71* | 0 | -10 | 57 | 29
C[C@H](CO)N1C[C@H](C)[C@H](CN(C)S(=O)(=O)c2cn(C)cn2)Oc2ccc(NC(=O)Nc3cccc4ccccc34)cc2C1=O | 6 | 0 | . | . | .
COc1ccc(Nc2ncnc3ccccc23)c(OC)c1 | 10 | . | . | 15 | -1
Cc1ccc2nc(-c3ccc(NS(=O)(=O)c4ccc(F)cc4)cc3)sc2c1 | . | 0 | -1 | 40 | 44*
O=C(CNCc1ccccc1Cl)Nc1ccc2c(c1)OCCO2 | 52* | 0 | . | ? | 3
O=C(C[C@@H]1CC[C@@H](NS(=O)(=O)c2ccc(F)cc2)[C@@H](CO)O1)N1CCN(c2ccccc2)CC1 | 4 | 0 | . | . | .
C[C@@H]1CN([C@@H](C)CO)C(=O)c2cc(-c3ccccc3F)cnc2O[C@H]1CN(C)Cc1ccc(F)cc1 | -1 | 0 | . | . | .
Cc1ccc(C)c(N2CCN(c3ncnc4c3cnn4-c3ccccc3)CC2)c1 | 5 | 0 | -5 | 7 | 3
O=C(NN=Cc1cccc2ccccc12)C(=O)NN=Cc1cccc2ccccc12 | -4 | 0 | 3 | 1 | -5
Cc1noc(C)c1NC(=O)N(C)C[C@H]1Oc2ccc(NC(=O)c3ccncc3)cc2CC(=O)N([C@H](C)CO)C[C@@H]1C | 4 | -1 | . | . | .
N#C/C(=N\Nc1ccc([N+](=O)[O-])cc1)C(=N)N1CCOCC1 | . | 0 | 9 | 53 | 26
C[C@@H]1CN([C@H](C)CO)C(=O)c2cc(C#CC3CC3)cnc2O[C@@H]1CN(C)C(=O)c1ccccc1 | 4 | 1 | . | . | .
SMILES | esBAF inh | Xi reactivation | Vif inh | MITF TRPM1 HTS | Wnt act
O=C(Nc1ccc(NC(=O)c2cccs2)cc1)c1ccc2c(c1)OCCO2 | -47 | 0 | -3 | -8 | 0
Cn1cc([N+](=O)[O-])cc1-c1nc2ccccc2n1C | 2 | 0 | -1 | . | 1
O=C(CNC(=O)c1ccccc1Cl)c1ccccc1 | 28 | 0 | -1 | 35 | 14
CCOC(=O)c1n[nH]c2ccccc12 | 10 | . | -1 | 4 | .
Cc1ccc(S(=O)(=O)N(C)C[C@@H]2OCCCC[C@H](C)Oc3ccc(NC(=O)Nc4ccccc4)cc3C(=O)N([C@@H](C)CO)C[C@@H]2C)cc1 | 3 | 0 | . | . | .
O=S(=O)(NCc1cc(-c2ccccc2Cl)no1)c1ccccc1 | 2 | . | 5 | -11 | 1
Cc1nn2cc(-c3cccc(Cl)c3)cnc2c1Cl | 79* | 0 | -4 | 25 | -1
CCOC(=O)c1sc(NC(=O)c2sccc2C)cc1C | 5 | . | -3 | . | 59*
O=C(C[C@H]1C=C[C@H](NC(=O)Nc2ccc(F)cc2)[C@H](CO)O1)NCCN1CCCC1 | 2 | 0 | . | . | .
C[C@@H]1CN([C@H](C)CO)C(=O)c2cccc(NS(=O)(=O)c3ccc(Cl)cc3)c2O[C@@H]1CN(C)Cc1ccccc1 | 2 | 0 | . | . | .
O=C(Nc1ccc(-c2nc3ncccc3o2)cc1)c1ccco1 | . | . | -1 | 104* | 27
Cc1ccc(-c2nc3ccc(Br)cn3c2Cc2cccc(F)c2)cc1 | 51* | 0 | 6 | . | -2
O=C(Nc1ccc2c(c1)OCO2)Nc1ccccn1 | . | 0 | -5 | 62 | 55*
Cc1noc(C)c1NC(=O)N(C)C[C@@H]1Oc2ccc(NS(C)(=O)=O)cc2CC(=O)N([C@@H](C)CO)C[C@H]1C | -4 | 0 | . | . | .
CO[C@@H]1CN(C)C(=O)c2ccc(NC(=O)c3ccc4c(c3)OCO4)cc2OC[C@H](C)NC[C@@H]1C | -4 | 0 | . | . | .
COc1ccc(CN(CC(=O)NC2CCCC2)C(=O)CN2C(=O)COc3ccccc32)cc1 | -1 | 0 | 54* | 1 | -3
O=C(CSc1ncnc2sccc12)N1CCCCC1 | 72* | 0 | 9 | 73 | 9
CC(C)NC(=O)N(C)C[C@@H]1Oc2ccc(NC(=O)c3ccncc3)cc2C(=O)N([C@H](C)CO)C[C@H]1C | -4 | 0 | . | . | .
Cc1nc2sc(-c3ccccc3)cc2c(=O)n1N | -73 | 0 | -8 | -45 | -2
COCC(=O)N1CC2(CCN(Cc3ccccc3)CC2)c2c(n(C)c3cc(OC)ccc23)[C@H]1CO | . | 0 | . | . | .
COc1ccc2c(c1)Cc1sc(NC(=O)c3ccco3)nc1-2 | 46* | . | -8 | 65 | .
COc1ccc2c3c([nH]c2c1)[C@@H](CO)N(C(=O)CN1CCOCC1)CC31CN(C)C1 | . | 0 | . | . | .
COc1ccc(NC(=O)Nc2ccc3c(c2)C(=O)N([C@@H](C)CO)C[C@@H](C)[C@@H](CN(C)C(=O)NC2CCCCC2)OCCCC[C@H](C)O3)cc1 | -6 | 0 | . | . | .
COc1cccc(NC(=O)N[C@H]2C=C[C@H](CC(=O)Nc3ccccc3)O[C@H]2CO)c1 | . | 0 | . | . | .
CSCCC(NC(C)=O)C(=O)Oc1ccc2c3c(c(=O)oc2c1)CCCC3 (centres undefined) | -1 | . | 0 | . | 3
CCc1cc(C(=O)Nc2ccc(OC)nc2)sc1C | 47* | 0 | -9 | 59 | 21
CCOC(=O)CN1C(=O)S/C(=C/c2cc(C)n(C)c2C)C1=O | 47* | . | . | 88* | 40*
c1ccc2oc(-c3ccc4nc[nH]c4c3)nc2c1 | 47* | . | 1 | 98* | .
O=C(CSc1nnc(-c2ccccn2)o1)Nc1ccccc1F | -9 | 0 | 21 | 12 | 37*
CN1CCN(C(=O)C[C@@H]2C=C[C@H](NC(=O)Nc3ccccc3F)[C@H](CO)O2)CC1 | -3 | 0 | . | . | .
